Sampled rows, rich in hits. Any-hit rate of the full collection: about 4.9%.
APP 5'UTR act = activates APP 5'UTR luciferase reporter. SH-SY5Y APP 5'UTR luciferase reporter, luminescence; zero percent = DMSO vehicle wells. activation, % at 2 µM. actives 1% (n = 190,000);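 active means activation above a set limit, based on mean plus 3 SD of controls, cut at about 140% in these data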
STAT1 inh = reduces IFN-gamma driven STAT1 reporter signal. NIH 3T3 STAT1-luciferase reporter, luminescence. inhibition, % at 5.5 µM. actives 0.35% (n = 200,000). AID 920;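 active means inhibition above a set limit, the mean inhibition across all tested compounds plus 3 SD, cut at about 34% in these data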;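 further: 0% = IFN-gamma with DMSO and 100% = IFN-gamma with 300 µM nifuroxazide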
STAT3 blocker = STAT3 signaling inhibition. U3A cells, IL-6 STAT3-luciferase reporter, luminescence; host cell line lacks STAT1. inhibition, % at 5.5 µM. actives 0.89% (n = 190,000). AID 862;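 active means inhibition above the mean inhibition across all screened compounds plus 3 SD, cut at about 44% in these data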;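 further: 0% = DMSO only wells and 100% = 100 µM nifuroxazide control wells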
NF-kB neuron act = compounds increasing NF-kB expression in human neuronal cells | NF-kB reporter expression; hits give high values | fold change at 12.5 µM | actives 1.6% (n = 190,000); in the data active means fold change above about 3.3
STAT1 act = STAT1 signaling activation | NIH 3T3 STAT1-luciferase reporter, IFN-gamma, luminescence; 100% = IFN-gamma alone, no compound | actives 2.6% (n = 200,000) | activation (% of control), % at 5.5 µM;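 active means activation above the screen-wide mean activation plus 3 SD, cut at about 130% in these data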;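 further: raw ratio to IFN-gamma control signal so 100% means no change and 0% no light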
STAT3 act = STAT3 signaling activation. AID 871. U3A cells, IL-6 STAT3-luciferase reporter, luminescence; 100% = signal with IL-6 EC80 alone. actives 0.91% (n = 190,000). activation (% of control), % at 5.6 µM;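 active means activation above the screen-wide mean of compound activation plus 3 SD, cut at about 130% in these data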;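 further: 0% = background luminescence of wells with medium and substrate only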
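Material: human STAT1-deficient U3A cells with stable STAT3-luciferase reporter / Probe or stimulus: IL-6 stimulus at 33 ng/mL final / Schedule: 1 h compound pre-exposure, 6 h IL-6 stimulation, 37 °C / Technique: luminescence / Read-out basis: percent of IL-6-only median luminescence / Control set: IL-6-only high control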
* hit, by the source's call; . = no result shown.

SMILES	APP 5'UTR act	STAT1 inh	STAT3 blocker	NF-kB neuron act	STAT1 act	STAT3 act
CCc1ccc(C(=O)NC(=S)Nc2ccc3c(c2)OCCO3)cc1	136*	-50	-3	5.4*	146*	107
CC(C)C(=O)NCCSc1c[nH]c2ccccc12	-6	-2	-15	1.2	102	121
Cc1cc(NC(=O)CSc2ccc(-c3nc4cc(C)c(C)cc4[nH]3)cn2)no1	25	-22	8	1.7	120	96
COCC(=O)NNC(=O)c1ccccc1OC	6	2	-38	1	99	135*
COc1ccc(C2=NOC(CNC(N)=S)C2)cc1 (stereo not drawn)	115	-8	22	4.3*	106	83
CCOC(=O)c1sc(=NC(=O)CCSc2ccccc2)n(C)c1C	29	-38	-5	0.99	136*	104
O=C1/C(=C/c2c[nH]c3ccccc23)CCC/C1=C\c1c[nH]c2ccccc12	19	-11	12	1	110	90
COc1ccc2c(c1)[nH]c(=O)c1sc3ccccc3c12	10	-15	-86	1.8	113	174*
O=C(Nc1ccccc1NC(=O)c1csnn1)c1csnn1	21	1	4	1.1	98	101
CCOc1cc(-c2noc(-c3cccnc3)n2)ccc1OC	4	-4	2	0.85	104	103
COCCCN(C(=S)NC(=O)c1ccc(C(C)(C)C)cc1)c1c(N)n(Cc2ccccc2)c(=O)[nH]c1=O	-14	-3	0	0.87	102	103
Cn1nnc(NC(=S)NC(=O)Cc2ccccc2)n1	-16	1	8	1.1	98	100
COc1cc(/C(C)=N/Nc2ccc(C(=O)O)cc2)cc(OC)c1OC	66	5	-7	1.2	96	104
CC(=O)NNc1nc2ccccc2s1	1	9	0	1.1	91	104
Cc1cc(C)n(CC(O)COc2ccc3ccccc3c2)n1 (stereo not drawn)	19	-39	1	2.2	133*	102
Cc1cc(NCCCN2CCOCC2)n2ncc(-c3ccc(Cl)cc3)c2n1	47	-10	-27	1.1	109	125
O=C(O)c1ccc(N=NN2CCCC2)cc1	-1	-13	7	1.3	110	99
Cc1ccc(NC2Nc3cc(C)nn3S2)c(C)c1 (stereo not drawn)	62	-48	21	2.7	142*	89
CSc1ccc(/C=C/C(=O)c2ccc(O)cc2)cc1	73	-9	-6	3.4*	108	105
COc1ccc(OCC(=O)Nc2ccccc2O)cc1	65	13	11	5.5*	88	96
O=c1c2cnn(-c3ccccc3)c2nc(-c2cccs2)n1-c1cccc(Cl)c1	0	3	-10	1	98	107
CC(/C=C/c1ccccc1F)=N\NC(=O)c1ccccc1	80	-38	12	2.7	133*	92
CC(C)Sc1nc(N)nc(-c2cccs2)c1C#N	.	-37	5	2.8	134*	100
N#Cc1ccc(-c2ccccc2)nc1SCC(=O)c1cccc(Cl)c1	-9	-3	21	1.1	103	91
CN(C)c1ccccc1C(=O)c1ccccc1N(C)C	-91	-35	0	2.5	132*	109
SMILES	APP 5'UTR act	STAT1 inh	STAT3 blocker	NF-kB neuron act	STAT1 act	STAT3 act
Cc1cccc(NC(=S)N=Nc2c(O)n(CN3CCOCC3)c3ccccc23)c1C	-22	-2	-18	1.1	102	117
COc1ccc2oc(=O)c(-c3cn4ccc(C)cc4n3)cc2c1	41	-24	16	1.3	120	89
N/C(=N\OC(=O)c1ccc2ccccc2c1)c1ccc(Br)cc1	11	-6	4	1.1	105	97
Cc1ccc(NC(=O)CCn2nnc3ccccc32)cc1	20	-32	6	2.2	130*	97
Cc1cc2ncc(-c3cccc(Cl)c3)cn2n1	49	-32	-24	1.9	129*	122
COc1ccccc1C(=O)NNC(=O)c1ccc(F)cc1	15	-23	-14	2.3	120	112
O=C(Nc1ccc(Br)cn1)c1ccc2nccnc2c1	21	-53	9	.	149*	95
CC(Sc1nnc(NC2CCCCC2)s1)C(=O)Nc1ccc2c(c1)C(=O)c1ccccc1C2=O (stereo not drawn)	32	-47	0	1.2	142*	98
CCOC(=O)c1ccc(N=Nc2c(C)c(C#N)c(O)[nH]c2=O)cc1	135*	-1	2	3.6*	101	106
O=C(/C=C\Nc1ccc2c(c1)OCO2)c1ccc2c(c1)OCO2	197*	51*	60*	8*	51	51
COc1cccc(/C(=N/O)C2CC2c2ccc(Cl)cc2)c1 (stereo not drawn)	-1	5	19	1.3	94	85
Cc1ccc(C(=O)NC(=S)Nc2cc(-c3nc4ccccc4s3)ccc2C)cc1	120	-17	-17	4*	115	114
N#Cc1cnc2sc3ccccc3n2c1=N	-7	-33	4	3.2	130*	104
O=C(CSc1nnc(COc2ccc(Cl)cc2)o1)N1CCOCC1	-1	0	5	1.2	100	96
O=c1c2ccccc2nnn1CSc1nnc2ccccn12	78	-51	-16	1.7	146*	118
Fc1ccc2nc(Nc3ccccc3)sc2c1	66	-43	11	3.7*	140*	97
O=C(O)c1ccc(N/N=C/c2ccc3c(c2)OCO3)cc1	-31	93*	80*	0.66	13	34
COc1ccc(C2C(C#N)=C(C)NC(C)=C2C(=O)OC(C)C)c(OC)c1 (stereo not drawn)	-10	-4	12	1.1	102	98
CN=c1scc(-c2ccco2)n1/N=C/c1ccc(O)c(O)c1	9	0	1	3.8*	100	111
CCOC(=O)c1sc(=NC(=O)c2ccc(C)cc2)n(C)c1C	75	-42	-46	3.7*	139*	145*
C/C(=N/NC(=O)c1ccccc1)C(=O)O	1	-37	-1	1.7	132*	103
Cc1ccc(C(=O)NN2C(=O)C3C(C2=O)C2C=CC3C23CC3)cc1 (stereo not drawn)	-3	-1	8	1.1	99	102
Cc1cc(C(=O)CSc2nc3ccccc3[nH]2)c(C)n1C	149*	-45	24	4*	142*	83
O=C(Nc1nccs1)c1cc2c(s1)-c1ccccc1OC2	96	-51	14	2.3	146*	96
COc1ccccc1C(=O)O/N=C(\N)c1ccccc1Cl	49	-44	-11	2.7	139*	109
